Experimental data from different studies.
Lines come from different studies, so protocols differ.
IGF1R: Insulin-like growth factor 1 receptor (IGF1R, Homo sapiens, UniProt P08069)

C=CC(=O)Nc1cc(Nc2nccc(Nc3cc(Cl)c(F)cc3C(C)(C)O)n2)c(OC)cc1N1CC[C@@H](N(C)C)C1  inhibition (IGF1R; enzyme activity; inhibitor; 1 µM): 35%
O=C(NCc1ncc(C(F)(F)F)cc1Cl)c1ccc2c(c1)C1(CCS(=O)(=O)CC1)[C@@H](C1CC1)N2S(=O)(=O)c1ccc(F)cc1  remaining binding (IGF1R; cell-free assay; competition with immobilised ligand; 1 µM): 88%
Cc1ccc(C(=O)NCc2ccsc2)cc1C#Cc1cn(C(C)C)c2ncnc(N)c12  activity vs control (IGF1R; enzyme activity; inhibitor; 1 µM): 75%
N#Cc1ccc(Nc2ccc3[nH]c(=O)[nH]c3c2)c(Cl)c1  remaining binding (IGF1R; cell-free assay; competition with immobilised ligand; 1 µM): 99%
Cc1cc(NC(=O)c2cccc3cc(-c4cccc5[nH]nc(N)c45)ccc23)ccc1F  activity vs control (IGF1R; enzyme activity; inhibitor; 0.1 µM): 143%
COc1cc(/C=C/C(=O)CC(=O)/C=C/c2ccc(O)c(OC)c2)ccc1O  activity vs control (IGF1R; enzyme activity; inhibitor; 1 µM): 99%
COc1ccc(Cl)cc1NC(=O)Nc1cc(C)nc2ccccc12  remaining signal (IGF1R; cell-free assay; 0.5 µM): 94.9%
O=C(CSc1nc2nccnc2c(=O)n1CCc1ccccc1)Nc1nccs1  inhibition (IGF1R; enzyme activity; inhibitor; 10 µM): 12%
CCS(=O)(=O)c1cc2cc(C[C@@](O)(CC(C)(C)c3ccc(F)cc3C(N)=O)C(F)(F)F)[nH]c2cn1  remaining binding (IGF1R; cell-free assay; competition with immobilised ligand; 1 µM): 100%
CN(c1ncccc1CNc1nc(Nc2ccc3c(c2)CC(=O)N3)ncc1C(F)(F)F)S(C)(=O)=O  inhibition (IGF1R; enzyme activity; inhibitor; 1 µM): 97.6%
CNCc1ccc(-c2cc(-c3nc(-c4ccc(S(=O)(=O)C(C)C)cc4)cnc3N)on2)cc1  inhibition (IGF1R; enzyme activity; inhibitor; 2 µM): 2%
CN1CC(Oc2cnc(C#N)cc2-c2ccn3nc(NC(=O)C4CC4)cc3c2)C1  inhibition (Insulin-like growth factor 1 receptor, phosphorylated (IGF1R, Homo sapiens, UniProt P08069); enzyme activity; inhibitor; 1 µM): -13%
CC/C(=N\NC(=O)NCc1cccc(O)c1)c1ccc(O)c(C)c1O  inhibition (IGF1R; enzyme activity; inhibitor; 0.1 µM): 3%
CN(C(=O)c1ccccc1)c1cc(N(C)c2ccc3c(c2)CCc2ccc(C(=O)NCCN4CCOCC4)cc2C3=O)ccc1F  remaining binding (IGF1R; cell-free assay; competition with immobilised ligand; 1 µM): 90%
CCN(CC)CCNC(=O)c1c(C)[nH]c(/C=C2\C(=O)Nc3ccc(F)cc32)c1C  inhibition (IGF1R; enzyme activity; inhibitor; 0.3 µM): 4%
Cc1nccc(COC(=O)N2C[C@@H]3[C@@H](CNC(=O)c4ccc5[nH]nnc5c4)[C@@H]3C2)n1  remaining binding (IGF1R; cell-free assay; competition with immobilised ligand; 1 µM): 93%
O=C1Nc2ccc(Cl)cc2C1=Cc1cc(Cl)c(O)c(Cl)c1  remaining signal (IGF1R; cell-free assay; 0.5 µM): 98.3%
CN(C)C(=O)Cn1cc(-c2nc(C3(c4ccc(-c5cnc(N)nc5)cc4)CC3)no2)cn1  remaining binding (IGF1R; cell-free assay; competition with immobilised ligand; 1 µM): 85%
CNC(=O)c1cc(Oc2ccc(NC(=O)Nc3ccc(Cl)c(C(F)(F)F)c3)cc2)ccn1  inhibition (IGF1R; enzyme activity; inhibitor; 0.3 µM): -3%
Cc1ccc(C(=O)Nc2ccc(CN3CCN(C)CC3)c(C(F)(F)F)c2)cc1C#Cc1cnc2cccnn12  remaining signal (IGF1R; cell-free assay; 23.5 nM): 84%
COc1cc2ncnc(Nc3ccc(Oc4ccccc4)c(C)c3C)c2cc1OC  inhibition (IGF1R; enzyme activity; inhibitor; 1 µM): 2%
